What was measured:
[1] = Growth inhibition of human UACC62 cells; format: functional; conditions: UACC-62
[2] = system: CAKI-1; assay: Growth inhibition of human CAKI-1 cells; format: functional
[3] = system: PC-3; assay: Growth inhibition of human PC3 cells; format: functional
[4] = Growth inhibition of human NCI-ADR-RES cells; format: functional
[5] = Growth inhibition of human BT549 cells; format: functional
[6] = system: CCRF-CEM; assay: Growth inhibition of human CCRF-CEM cells; format: functional
[7] = system: SW-620; assay: Growth inhibition of human SW620 cells; format: functional
[8] = Growth inhibition of human OVCAR3 cells; format: functional; conditions: OVCAR-3
[9] = Growth inhibition of human HCC2998 cells; format: functional; conditions: HCC 2998
[10] = system: KM12; assay: Growth inhibition of human KM12 cells; format: functional
[11] = system: HL-60(TB); assay: Growth inhibition of human HL-60(TB) cells; format: functional
[12] = system: M14; assay: Growth inhibition of human M14 cells; format: functional
[13] = system: A498; assay: Growth inhibition of human A498 cells; format: functional
[14] = system: SNB-75; assay: Growth inhibition of human SNB75 cells; format: functional
[15] = system: U-251; assay: Growth inhibition of human U251 cells; format: functional
[16] = system: NCI-H23; assay: Growth inhibition of human NCI-H23 cells; format: functional
[17] = Cytotoxicity against human colon cancer cells assessed as cell growth at 10 uM relative to control; format: functional; conditions: Cancer cell lines, read-out: Activity
Procedure, shortened: (§1)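 Single-concentration screen against a panel of human cancer cell lines. Each value is the mean percent growth across the cell lines of that tumour subpanel.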

[18] = Cytotoxicity against human ovarian cancer cells assessed as cell growth at 10 uM relative to control; format: functional; conditions: Cancer cell lines, read-out: Activity; procedure, shortened: as §1
[19] = system: T47D; assay: Growth inhibition of human T47D cells; format: functional
[20] = system: NCI-H460; assay: Growth inhibition of human NCI-H460 cells; format: functional
[21] = system: RPMI-8226; assay: Growth inhibition of human RPMI8226 cells; format: functional
[22] = Cytotoxicity against human melanoma cells assessed as cell growth at 10 uM relative to control; format: functional; conditions: read-out: Activity; procedure, shortened: as §1
[23] = Growth inhibition of human HCT15 cells; format: functional
[24] = system: 786-0; assay: Growth inhibition of human 786-0 cells; format: functional
[25] = Cytotoxicity against human prostate cancer cells assessed as cell growth at 10 uM relative to control; format: functional; conditions: Cancer cell lines, read-out: Activity; procedure, shortened: as §1
[26] = system: A549; assay: Growth inhibition of human A549/ATCC cells; format: functional
[27] = system: K562; assay: Growth inhibition of human K562 cells; format: functional
[28] = Growth inhibition of human UACC257 cells; format: functional
[29] = system: HCT-116; assay: Growth inhibition of human HCT116 cells; format: functional
[30] = Cytotoxicity against human NSCLC cells assessed as cell growth at 10 uM relative to control; format: functional; conditions: read-out: Activity; procedure, shortened: as §1
[31] = system: MDA-MB-468; assay: Growth inhibition of human MDA-MB-468 cells; format: functional
[32] = system: TK-10; assay: Growth inhibition of human TK10 cells; format: functional
[33] = target: T1, Proteasome Macropain subunit MB1 (Homo sapiens) (UniProt P28074); assay: Inhibition of chymotrypsin-like activity of 20S proteasome in human erythrocytes using Suc-Leu-Leu-Val-Tyr-AMC as substrate at 20 uM by fluorescence assay relative to control
T1 sequence (whole entry): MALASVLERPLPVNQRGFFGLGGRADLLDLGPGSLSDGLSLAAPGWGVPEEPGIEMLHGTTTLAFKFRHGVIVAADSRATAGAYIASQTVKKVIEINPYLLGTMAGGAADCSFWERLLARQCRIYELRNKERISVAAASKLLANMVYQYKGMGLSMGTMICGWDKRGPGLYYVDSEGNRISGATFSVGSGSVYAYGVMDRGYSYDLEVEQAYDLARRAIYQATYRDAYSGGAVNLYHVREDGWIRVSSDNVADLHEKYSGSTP
Procedure, shortened: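 Single inhibitor concentration, equivalent DMSO as negative control. AMC fluorescence read at ex 380/em 460 nm; percent inhibition of ChT-L activity.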

[34] = read-out: LC50 (the source's name)

SMILES: CC(C)C[C@H](NC(=O)Cn1ccc2ccc(Br)cc2c1=O)B(O)O
- GI50 [1]: 1.86 µM
- LC50 (concentration killing 50% of cells) [1]: 97 µM
- TGI [1]: 10.4 µM
- GI50 [2]: 0.41 µM
- TGI [2]: 10.5 µM
- CC50 [2, 34]: > 100 µM
- GI50 [3]: 6.31 µM
- TGI [3]: > 100 µM
- CC50 [3, 34]: > 100 µM
- GI50 [4]: 21.5 µM
- LC50 [4]: > 100 µM
- TGI [4]: > 100 µM
- GI50 ([5]; BT-549): 0.44 µM
- TGI ([5]; BT-549): 2.65 µM
- CC50 ([5]; BT-549, read-out: LC50 (the source's name)): > 100 µM
- GI50 [6]: 0.44 µM
- TGI [6]: > 100 µM
- CC50 [6, 34]: > 100 µM
- GI50 [7]: 0.46 µM
- LC50 [7]: > 100 µM
- TGI [7]: 8.19 µM
- GI50 [8]: 0.6 µM
- LC50 (concentration killing 50% of cells) [8]: > 100 µM
- TGI [8]: 3.95 µM
- GI50 [9]: 2.46 µM
- LC50 [9]: 31.4 µM
- TGI [9]: 6.37 µM
- GI50 [10]: 3.55 µM
- LC50 [10]: > 100 µM
- TGI [10]: 17.3 µM
- GI50 [11]: 0.38 µM
- TGI [11]: 5.34 µM
- CC50 [11, 34]: > 100 µM
- GI50 [12]: 1.25 µM
- LC50 (concentration killing 50% of cells) [12]: > 100 µM
- TGI [12]: 6.73 µM
- GI50 [13]: 0.1 µM
- LC50 [13]: 28.6 µM
- TGI [13]: 0.58 µM
- GI50 [14]: 2.13 µM
- LC50 [14]: 63.3 µM
- TGI [14]: 9.09 µM
- GI50 [15]: 5.56 µM
- TGI [15]: > 100 µM
- CC50 [15, 34]: > 100 µM
- GI50 [16]: 5.05 µM
- TGI [16]: > 100 µM
- CC50 [16, 34]: > 100 µM
- growth at 10 µM [17]: 3.27%
- growth at 10 µM [18]: 37.5%
- GI50 [19]: 0.78 µM
- TGI [19]: 12.4 µM
- CC50 [19, 34]: > 100 µM
- GI50 [20]: 5.58 µM
- LC50 [20]: > 100 µM
- TGI [20]: 36.8 µM
- GI50 [21]: 0.32 µM
- TGI [21]: > 100 µM
- CC50 [21, 34]: > 100 µM
- growth at 10 µM [22]: -17.1%
- GI50 ([23]; HCT-15): 3.04 µM
- TGI ([23]; HCT-15): > 100 µM
- CC50 ([23]; HCT-15, read-out: LC50 (the source's name)): > 100 µM
- GI50 [24]: 4.06 µM
- TGI [24]: > 100 µM
- CC50 [24, 34]: > 100 µM
- growth at 10 µM [25]: 42.9%
- GI50 [26]: 4.58 µM
- TGI [26]: > 100 µM
- CC50 [26, 34]: > 100 µM
- GI50 [27]: 3.15 µM
- TGI [27]: > 100 µM
- CC50 [27, 34]: > 100 µM
- GI50 ([28]; UACC-257): 0.94 µM
- TGI ([28]; UACC-257): 4.51 µM
- CC50 ([28]; UACC-257, read-out: LC50 (the source's name)): > 100 µM
- GI50 [29]: 0.6 µM
- LC50 [29]: 95.8 µM
- TGI [29]: 3.57 µM
- growth at 10 µM [30]: 22%
- GI50 [31]: 0.3 µM
- TGI [31]: 1.1 µM
- CC50 [31, 34]: > 100 µM
- GI50 [32]: 0.65 µM
- LC50 [32]: > 100 µM
- TGI [32]: 7.22 µM
- inhibition [33]: > 40%
